Laboratory results reported in ChEMBL document CHEMBL4229344 (Eur J Med Chem, 2018).

Key:
[1] = tested on: Fibroblast growth factor receptor 3 (Homo sapiens), P22607 [G697C]; assay: Binding affinity to human partial length FGFR3 G697C mutant (R442 to S771 residues) expressed in bacterial expression system assessed as residual binding level at 1 uM by Kinomescan method relative to control
In short: (§1)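 Kinome-wide single-concentration binding screen (KINOMEscan) at 1 μM against a panel of 468 purified kinases and mutants. Read-out is relative binding of each kinase compared with control. Selectivity across the panel was summarised as an S(10) score.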

[2] = biological target: Glycogen synthase kinase-3 alpha (Homo sapiens) (UniProt P49840); assay: Binding affinity to wild-type human full length GSK3A (M1 to S483 residues) expressed in bacterial expression system assessed as residual binding level at 1 uM by Kinomescan method relative to control
In short: (§2)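 Single-concentration (1 μM) competition-binding screen run by KINOMEscan against a panel of 468 purified kinases and mutants. The read-out is the relative binding activity of the test compound to each kinase.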

[3] = tested on: Phosphatidylinositol 4,5-bisphosphate 3-kinase catalytic subunit alpha isoform (Homo sapiens), P42336 [E545A]; assay: Binding affinity to human partial length PIK3CA E545A mutant (R108 to N1068 residues) expressed in mammalian expression system assessed as residual binding level at 1 uM by Kinomescan method relative to control; in short: as §1
Chain of Phosphatidylinositol 4,5-bisphosphate 3-kinase catalytic subunit alpha isoform (Homo sapiens), P42336 [E545A] (P42336 whole entry E545A, the tested form may be a part, canonical isoform): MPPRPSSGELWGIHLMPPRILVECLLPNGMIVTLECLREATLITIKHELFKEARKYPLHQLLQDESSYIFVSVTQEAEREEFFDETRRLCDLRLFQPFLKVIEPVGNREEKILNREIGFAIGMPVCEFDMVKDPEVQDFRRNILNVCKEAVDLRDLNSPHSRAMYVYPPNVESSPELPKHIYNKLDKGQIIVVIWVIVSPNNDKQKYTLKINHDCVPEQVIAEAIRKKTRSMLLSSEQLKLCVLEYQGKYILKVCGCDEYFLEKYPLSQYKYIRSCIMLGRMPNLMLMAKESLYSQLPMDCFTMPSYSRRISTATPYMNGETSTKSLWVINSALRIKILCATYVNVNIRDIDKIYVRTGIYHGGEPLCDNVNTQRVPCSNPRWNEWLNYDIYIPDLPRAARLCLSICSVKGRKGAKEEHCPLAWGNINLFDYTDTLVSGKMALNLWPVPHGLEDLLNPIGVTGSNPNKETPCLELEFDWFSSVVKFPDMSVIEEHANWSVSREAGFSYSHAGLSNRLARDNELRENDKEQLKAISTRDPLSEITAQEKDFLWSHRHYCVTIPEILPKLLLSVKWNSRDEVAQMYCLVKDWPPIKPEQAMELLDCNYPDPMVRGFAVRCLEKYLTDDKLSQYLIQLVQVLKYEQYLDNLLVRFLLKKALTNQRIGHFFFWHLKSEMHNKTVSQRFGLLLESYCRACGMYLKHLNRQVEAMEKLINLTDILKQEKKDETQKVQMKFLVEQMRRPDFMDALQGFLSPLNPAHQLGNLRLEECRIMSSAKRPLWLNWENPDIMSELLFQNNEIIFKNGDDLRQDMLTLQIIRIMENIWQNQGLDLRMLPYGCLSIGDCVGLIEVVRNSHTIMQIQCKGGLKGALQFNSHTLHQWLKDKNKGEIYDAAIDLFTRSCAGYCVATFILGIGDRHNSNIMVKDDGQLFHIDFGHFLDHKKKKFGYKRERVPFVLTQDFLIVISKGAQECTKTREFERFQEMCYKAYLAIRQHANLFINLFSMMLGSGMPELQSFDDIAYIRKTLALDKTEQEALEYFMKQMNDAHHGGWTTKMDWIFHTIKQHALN

[4] = biological target: Serine/threonine-protein kinase 33 (Homo sapiens) (UniProt Q9BYT3); assay: Binding affinity to wild-type human full length STK33 (M1 to L514 residues) expressed in bacterial expression system assessed as residual binding level at 1 uM by Kinomescan method relative to control
In short: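 KINOMEscan competition binding against 468 purified kinases/mutants, test compound at 1 µM; residual binding relative to control.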

[5] = biological target: Cyclin-dependent kinase 8 (Homo sapiens) (UniProt P49336); assay: Binding affinity to wild-type human partial length CDK8 (M1 to T360 residues) expressed in bacterial expression system assessed as residual binding level at 1 uM by Kinomescan method relative to control
[6] = biological target: Platelet-derived growth factor receptor beta (Homo sapiens, UniProt P09619); assay: Binding affinity to wild-type human partial length PDGFRbeta (V582 to Y1009 residues) expressed in bacterial expression system assessed as residual binding level at 1 uM by Kinomescan method relative to control
In short: (§3)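 KINOMEscan competition binding against a panel of 468 purified kinases/mutants, compound tested at 1 μM; readout is relative binding activity versus control.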

[7] = biological target: Serine/threonine-protein kinase Nek10 (Homo sapiens) (UniProt Q6ZWH5); assay: Binding affinity to wild-type human partial length NEK10 (L488 to R809 residues) expressed in mammalian expression system assessed as residual binding level at 1 uM by Kinomescan method relative to control
[8] = tested on: Phosphatidylinositol 4,5-bisphosphate 3-kinase catalytic subunit alpha isoform (Homo sapiens), P42336 [M1043I]; assay: Binding affinity to human partial length PIK3CA M1043I mutant (R108 to N1068 residues) expressed in mammalian expression system assessed as residual binding level at 1 uM by Kinomescan method relative to control; in short: as §1
[9] = biological target: Serine/threonine-protein kinase D3 (Homo sapiens) (UniProt O94806); assay: Binding affinity to wild-type human partial length PRKD3 (S543 to E863 residues) expressed in bacterial expression system assessed as residual binding level at 1 uM by Kinomescan method relative to control
[10] = biological target: Ephrin type-A receptor 8 (Homo sapiens) (UniProt P29322); assay: Binding affinity to wild-type human partial length EPHA8 (Q608 to C920 residues) expressed in bacterial expression system assessed as residual binding level at 1 uM by Kinomescan method relative to control
In short: (§4)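 Kinome-wide competition binding screen against a panel of 468 purified kinases/mutants, with the test compound at a single concentration of 1 μM. Read-out is the relative binding activity of each kinase in the presence of compound.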

[11] = biological target: Serine/threonine-protein kinase D1 (Homo sapiens) (UniProt Q15139); assay: Binding affinity to wild-type human partial length PRKD1 (G551 to E870 residues) expressed in bacterial expression system assessed as residual binding level at 1 uM by Kinomescan method relative to control; in short: as §3
[12] = biological target: Serine/threonine-protein kinase ULK1 (Homo sapiens) (UniProt O75385); assay: Binding affinity to wild-type human partial length ULK1 (M1 to T309 residues) expressed in mammalian expression system assessed as residual binding level at 1 uM by Kinomescan method relative to control
[13] = biological target: Receptor-type tyrosine-protein kinase FLT3 (Homo sapiens) (UniProt P36888); assay: Binding affinity to wild-type human partial length autoinhibited FLT3 (H564 to Y969 residues) expressed in mammalian expression system assessed as residual binding level at 1 uM by Kinomescan method relative to control
[14] = biological target: Myosin light chain kinase, smooth muscle (Homo sapiens) (UniProt Q15746); assay: Binding affinity to wild-type human full length MYLK (M854 to E1845 residues) expressed in mammalian expression system assessed as residual binding level at 1 uM by Kinomescan method relative to control
Chain of Myosin light chain kinase, smooth muscle (Homo sapiens) (Q15746 whole entry, the tested form may be a part): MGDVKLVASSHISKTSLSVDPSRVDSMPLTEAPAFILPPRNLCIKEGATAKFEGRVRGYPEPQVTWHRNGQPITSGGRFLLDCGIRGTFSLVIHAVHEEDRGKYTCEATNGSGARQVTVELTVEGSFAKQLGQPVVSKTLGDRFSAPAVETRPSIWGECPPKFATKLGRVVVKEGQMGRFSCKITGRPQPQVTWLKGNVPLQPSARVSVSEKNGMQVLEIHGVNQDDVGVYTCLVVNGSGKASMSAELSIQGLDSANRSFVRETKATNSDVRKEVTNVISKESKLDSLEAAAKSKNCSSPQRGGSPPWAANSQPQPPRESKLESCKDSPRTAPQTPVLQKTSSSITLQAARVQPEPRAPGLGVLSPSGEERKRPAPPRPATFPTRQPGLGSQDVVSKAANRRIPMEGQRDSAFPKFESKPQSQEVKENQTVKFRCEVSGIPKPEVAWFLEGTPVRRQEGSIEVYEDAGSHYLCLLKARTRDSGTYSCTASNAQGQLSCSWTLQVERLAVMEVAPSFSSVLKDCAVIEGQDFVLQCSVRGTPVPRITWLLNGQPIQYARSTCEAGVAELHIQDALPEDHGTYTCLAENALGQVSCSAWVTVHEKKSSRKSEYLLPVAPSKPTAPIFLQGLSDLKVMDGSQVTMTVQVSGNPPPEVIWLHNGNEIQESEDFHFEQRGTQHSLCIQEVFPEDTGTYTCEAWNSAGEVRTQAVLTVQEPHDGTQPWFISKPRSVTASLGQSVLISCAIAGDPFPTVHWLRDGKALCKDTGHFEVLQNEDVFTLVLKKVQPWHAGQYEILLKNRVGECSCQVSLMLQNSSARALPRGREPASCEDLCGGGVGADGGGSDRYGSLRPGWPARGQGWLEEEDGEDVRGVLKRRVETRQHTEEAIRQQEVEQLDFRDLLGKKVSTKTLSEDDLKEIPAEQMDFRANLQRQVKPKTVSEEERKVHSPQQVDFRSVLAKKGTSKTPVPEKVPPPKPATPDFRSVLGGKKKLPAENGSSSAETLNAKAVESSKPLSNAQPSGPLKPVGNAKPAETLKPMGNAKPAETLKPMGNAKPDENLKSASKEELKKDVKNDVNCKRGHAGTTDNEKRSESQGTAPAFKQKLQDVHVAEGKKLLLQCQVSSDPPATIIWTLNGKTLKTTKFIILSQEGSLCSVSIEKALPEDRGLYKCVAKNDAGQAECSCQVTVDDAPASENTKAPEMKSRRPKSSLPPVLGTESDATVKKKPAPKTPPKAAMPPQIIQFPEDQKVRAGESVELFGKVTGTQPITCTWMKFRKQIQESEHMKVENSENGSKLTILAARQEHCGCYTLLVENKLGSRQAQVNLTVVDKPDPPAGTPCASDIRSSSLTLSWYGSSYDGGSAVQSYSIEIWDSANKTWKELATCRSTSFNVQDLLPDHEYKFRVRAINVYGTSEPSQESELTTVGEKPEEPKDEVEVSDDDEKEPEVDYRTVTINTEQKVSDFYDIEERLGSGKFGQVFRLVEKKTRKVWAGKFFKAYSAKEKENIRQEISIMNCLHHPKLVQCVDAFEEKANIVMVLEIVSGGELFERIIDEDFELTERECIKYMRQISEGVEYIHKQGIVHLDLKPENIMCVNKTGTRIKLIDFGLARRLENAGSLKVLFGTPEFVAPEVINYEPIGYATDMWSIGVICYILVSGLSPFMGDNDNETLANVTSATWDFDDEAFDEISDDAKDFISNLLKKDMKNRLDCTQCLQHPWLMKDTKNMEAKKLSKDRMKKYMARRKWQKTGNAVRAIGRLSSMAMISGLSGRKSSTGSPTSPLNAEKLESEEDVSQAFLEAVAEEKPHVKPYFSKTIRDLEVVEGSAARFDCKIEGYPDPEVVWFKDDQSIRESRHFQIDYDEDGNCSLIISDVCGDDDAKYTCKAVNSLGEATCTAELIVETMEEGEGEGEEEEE
In short: (§5)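 Single-concentration KINOMEscan (DiscoverX) binding screen at 1 μM against a panel of 468 purified kinases and mutants. The read-out is binding relative to control.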

[15] = biological target: Ephrin type-A receptor 3 (Homo sapiens) (UniProt P29320); assay: Binding affinity to wild-type human partial length EPHA3 (D604 to K889 residues) expressed in bacterial expression system assessed as residual binding level at 1 uM by Kinomescan method relative to control; in short: as §4
[16] = biological target: Serine/threonine-protein kinase Nek7 (Homo sapiens) (UniProt Q8TDX7); assay: Binding affinity to wild-type human full length NEK7 (M1 to S302 residues) expressed in bacterial expression system assessed as residual binding level at 1 uM by Kinomescan method relative to control; in short: as §5
[17] = biological target: Serine/threonine-protein kinase Nek4 (Homo sapiens) (UniProt P51957); assay: Binding affinity to wild-type human full length NEK4 (M1 to F841 residues) expressed in mammalian expression system assessed as residual binding level at 1 uM by Kinomescan method relative to control; in short: as §5
Chain of Serine/threonine-protein kinase Nek4 (Homo sapiens) (P51957 whole entry, looked up, the tested form may be a part): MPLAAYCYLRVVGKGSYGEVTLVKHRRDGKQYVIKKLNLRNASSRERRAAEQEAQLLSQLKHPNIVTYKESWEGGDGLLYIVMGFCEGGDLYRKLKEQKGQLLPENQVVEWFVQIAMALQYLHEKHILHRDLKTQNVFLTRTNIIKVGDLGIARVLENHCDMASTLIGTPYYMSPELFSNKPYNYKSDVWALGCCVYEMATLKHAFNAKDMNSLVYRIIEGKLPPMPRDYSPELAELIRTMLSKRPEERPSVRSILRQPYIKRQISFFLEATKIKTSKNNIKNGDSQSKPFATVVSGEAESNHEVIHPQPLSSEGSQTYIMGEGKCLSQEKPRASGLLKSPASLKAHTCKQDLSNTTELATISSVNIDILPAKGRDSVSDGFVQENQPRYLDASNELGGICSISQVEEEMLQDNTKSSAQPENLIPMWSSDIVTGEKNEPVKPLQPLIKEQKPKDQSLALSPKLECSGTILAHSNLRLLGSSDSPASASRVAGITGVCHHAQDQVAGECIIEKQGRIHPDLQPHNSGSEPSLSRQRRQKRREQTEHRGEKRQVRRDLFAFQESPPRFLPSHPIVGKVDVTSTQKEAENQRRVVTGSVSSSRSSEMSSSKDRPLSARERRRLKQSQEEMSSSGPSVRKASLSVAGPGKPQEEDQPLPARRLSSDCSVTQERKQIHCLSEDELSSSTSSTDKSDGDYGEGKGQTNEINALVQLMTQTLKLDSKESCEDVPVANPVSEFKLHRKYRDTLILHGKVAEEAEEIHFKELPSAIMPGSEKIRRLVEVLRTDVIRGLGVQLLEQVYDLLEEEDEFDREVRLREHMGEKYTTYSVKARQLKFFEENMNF

[18] = biological target: Cyclin-dependent kinase 3 (Homo sapiens) (UniProt Q00526); assay: Binding affinity to wild-type human full length CDK3 (M1 to H305 residues) expressed in bacterial expression system assessed as residual binding level at 1 uM by Kinomescan method relative to control; in short: as §2
[19] = biological target: MAP kinase-interacting serine/threonine-protein kinase 2 (Homo sapiens) (UniProt Q9HBH9); assay: Binding affinity to wild-type human partial length MKNK2 (G63 to S388 residues) expressed in mammalian expression system assessed as residual binding level at 1 uM by Kinomescan method relative to control
[20] = biological target: Ephrin type-A receptor 1 (Homo sapiens) (UniProt P21709); assay: Binding affinity to wild-type human partial length EPHA1 (V588 to I913 residues) expressed in bacterial expression system assessed as residual binding level at 1 uM by Kinomescan method relative to control
[21] = biological target: Serine/threonine-protein kinase Nek2 (Homo sapiens) (UniProt P51955); assay: Binding affinity to wild-type human partial length NEK2 (M1 to K309 residues) expressed in bacterial expression system assessed as residual binding level at 1 uM by Kinomescan method relative to control; in short: as §3
Chain of Serine/threonine-protein kinase Nek2 (Homo sapiens) (P51955 whole entry, the tested form may be a part): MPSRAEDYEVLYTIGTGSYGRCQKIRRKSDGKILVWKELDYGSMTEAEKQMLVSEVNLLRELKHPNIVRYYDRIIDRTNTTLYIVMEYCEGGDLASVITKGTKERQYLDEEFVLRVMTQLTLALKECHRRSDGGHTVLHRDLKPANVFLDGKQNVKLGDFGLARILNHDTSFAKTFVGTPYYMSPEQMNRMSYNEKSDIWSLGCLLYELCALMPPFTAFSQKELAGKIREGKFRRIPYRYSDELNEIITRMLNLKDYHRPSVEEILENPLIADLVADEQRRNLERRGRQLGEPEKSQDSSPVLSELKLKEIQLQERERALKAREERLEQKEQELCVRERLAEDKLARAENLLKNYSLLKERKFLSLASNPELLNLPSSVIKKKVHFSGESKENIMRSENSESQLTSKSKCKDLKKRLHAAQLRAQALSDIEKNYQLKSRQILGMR

Chain of Fibroblast growth factor receptor 3 (Homo sapiens), P22607 [G697C] (P22607 whole entry G697C, the tested form may be a part): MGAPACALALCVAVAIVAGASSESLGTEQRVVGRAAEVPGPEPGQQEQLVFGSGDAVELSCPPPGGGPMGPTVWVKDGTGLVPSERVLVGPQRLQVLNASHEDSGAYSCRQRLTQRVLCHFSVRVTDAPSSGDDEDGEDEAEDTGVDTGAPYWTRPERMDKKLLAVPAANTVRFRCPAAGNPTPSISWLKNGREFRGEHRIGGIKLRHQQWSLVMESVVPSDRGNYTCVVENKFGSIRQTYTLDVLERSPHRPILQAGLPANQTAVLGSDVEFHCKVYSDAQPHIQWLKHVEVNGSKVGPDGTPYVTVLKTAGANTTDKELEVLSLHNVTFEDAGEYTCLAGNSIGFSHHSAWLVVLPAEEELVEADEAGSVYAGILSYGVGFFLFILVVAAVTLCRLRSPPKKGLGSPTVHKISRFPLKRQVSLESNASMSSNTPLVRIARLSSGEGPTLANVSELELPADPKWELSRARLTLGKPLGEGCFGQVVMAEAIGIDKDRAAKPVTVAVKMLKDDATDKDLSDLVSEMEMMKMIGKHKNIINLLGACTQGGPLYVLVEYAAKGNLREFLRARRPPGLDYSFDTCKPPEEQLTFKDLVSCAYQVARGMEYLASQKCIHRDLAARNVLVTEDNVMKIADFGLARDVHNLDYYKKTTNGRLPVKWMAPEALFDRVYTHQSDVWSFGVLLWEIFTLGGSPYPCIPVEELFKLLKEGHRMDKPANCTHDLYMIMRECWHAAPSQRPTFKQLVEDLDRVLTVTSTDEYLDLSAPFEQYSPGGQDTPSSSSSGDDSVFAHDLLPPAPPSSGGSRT

## Cc1ccc(NC(=O)c2ccc(CN(CCN(C)C)C(=O)c3cccnc3)cc2)cc1Nc1nccc(-c2cccnc2)n1
[1]
  Activity: 100%
[2]
  Activity: 100%
[3]
  Activity: 63%
[4]
  Activity: 89%
[5]
  Activity: 90%
[6]
  Activity: 0.7%
[7]
  Activity: 100%
[8]
  Activity: 100%
[9]
  Activity: 100%
[10]
  Activity: 89%
[11]
  Activity: 75%
[12]
  Activity: 100%
[13]
  Activity: 100%
[14]
  Activity: 100%
[15]
  Activity: 89%
[16]
  Activity: 96%
[17]
  Activity: 100%
[18]
  Activity: 85%
[19]
  Activity: 100%
[20]
  Activity: 100%
[21]
  Activity: 91%
